The full list was thinned out, with hits kept by preference.
T cruzi HTS = inhibitors of intracellular Trypanosoma cruzi, primary screen, cell-based, plate reader, single point, set 2. activity score (inhibition), % at 5.01 µM. hit rate 4.9% among 22,000. intracellular Trypanosoma cruzi in host cells; in the data active means activity score above about 55%;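 further: parasites and compound incubated about four days before reading; 0% = median of neutral control wells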
A1 apoptosis 2 = A1 inhibitors via caspase activation, primary screen, cell-based, luminescence, HTS, two replicates | caspase activation, % (no concentration beside the values) | 24,000 tested, under 10 active | AID 2465, 2010 | MEF A1-2A-BIM cells, caspase-Glo luminescence, 3 h; percent of clofoctol response, DMSO zero; in the data active means caspase activation above about 5.9%
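System: mouse embryonic fibroblasts co-expressing A1 and BIM (A1-2A-BIM), primed for A1 dependence; amount: 2500 cells/well; doses: 50 nL pinned compound; schedule: cells settled overnight, compound exposure 3 h at 37 °C, 5% CO2; detection: Caspase-Glo 3/7 luminescence, 1 h at room temperature; read-out: Caspase-3/7 activation, seen as rise in luminescence signal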
INS-1E rescue = protection of INS-1E cells from cytokine death, primary screen, ATP luminescence, single point; INS-1E cytokine-induced death, 48 h; normalised: neutral wells 0, positive control 100; protection from cytokine-induced ATP loss, % at 10 µM; hit rate 0.1% among 20,000;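 active means mean replicate protection from cytokine-induced ATP loss at least 50% and at least 75% of replicates each reaching 50%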
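Test system: INS-1E rat cells | Quantity: 8000 cells per well | Medium: Phenol-red-free RPMI with 5% fetal bovine serum | Reagent: Cytokine cocktail of IFN-γ, TNF-α and IL-1β | Doses: One compound concentration, pin transfer | Timing: 48 h co-treatment, 10 min post-lysis read | Technique: Luminescent ATP assay (CellTiter-Glo)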
The depositor's hits bear a star; ? = inconclusive; / = no result shown.

SMILES	T cruzi HTS	A1 apoptosis 2	INS-1E rescue
C[C@H](CO)N1C[C@H](C)[C@H](CN(C)Cc2ccccc2)Oc2ccc(NC(=O)Cc3cn(C)c4ccccc34)cc2CC1=O	7	-1	1
COc1cc(O)cc(OC)c1/C=N/NC(=O)CCCCC(=O)NO	-15	/	15
C[C@@H]1CN([C@@H](C)CO)C(=O)c2cccc(NC(=O)Nc3ccc(C(F)(F)F)cc3)c2O[C@H]1CN(C)C(=O)Nc1ccc(C(F)(F)F)cc1	72*	-2	-95
C[C@@H]1CN([C@H](C)CO)C(=O)Cc2cc(NC(=O)C3CCCCC3)ccc2O[C@H]1CN(C)Cc1ccc(Cl)c(Cl)c1	50	/	-31
C[C@@H]1CCCCO[C@@H](CN(C)C(=O)Nc2ccc(C(F)(F)F)cc2)[C@@H](C)CN([C@H](C)CO)C(=O)c2cc(NS(=O)(=O)c3ccc(Cl)cc3)ccc2O1	72*	/	-17
C[C@@H]1CCCCO[C@H](CN(C)C(=O)Nc2ccc(C(F)(F)F)cc2)[C@@H](C)CN([C@H](C)CO)C(=O)c2cc(NC(=O)Nc3ccccc3)ccc2O1	57*	1	-29
COC(=O)CCCCCCC(=O)N/N=C/c1ccoc1	-5	-1	-1
C[C@@H]1CN([C@@H](C)CO)C(=O)c2cc(NC(=O)Cc3cn(C)c4ccccc34)ccc2O[C@@H]1CN(C)C(=O)Nc1ccc(C(F)(F)F)cc1	8	/	-6
C[C@@H]1CN([C@H](C)CO)C(=O)Cc2cc(NC(=O)NC3CCCCC3)ccc2O[C@H]1CN(C)Cc1ccc(Oc2ccccc2)cc1	64*	1	-29
O=C(N/N=C/c1cc(Br)c(O)c(Br)c1)c1ccccc1O	-13	/	-57
C[C@@H]1CN([C@H](C)CO)C(=O)c2cc(NS(=O)(=O)c3ccc(Cl)cc3)ccc2O[C@@H](C)CCCCO[C@H]1CN(C)C(=O)Nc1ccc(C(F)(F)F)cc1	/	0	/
C[C@@H]1CCCCO[C@@H](CN(C)C(=O)Nc2ccc(C(F)(F)F)cc2)[C@@H](C)CN([C@H](C)CO)C(=O)c2cc(NC(=O)CCC(F)(F)F)ccc2O1	13	/	5
COc1ccc(S(=O)(=O)N(C)C[C@@H]2Oc3ccc(NS(=O)(=O)c4ccc(C)cc4)cc3CC(=O)N([C@@H](C)CO)C[C@@H]2C)cc1	-4	/	9
C[C@H](CO)N1C[C@H](C)[C@H](CN(C)C(=O)Nc2ccccc2)Oc2ncc(C#Cc3ccccc3)cc2C1=O	-5	-1	/
C[C@@H]1CN([C@H](C)CO)C(=O)c2cccc(NC(=O)c3nc4ccccc4s3)c2O[C@H]1CN(C)Cc1ccc(C(=O)Nc2ccccc2N)cc1	79*	/	18
COc1ccc(S(=O)(=O)Nc2ccc3c(c2)C(=O)N([C@H](C)CO)C[C@@H](C)[C@H](CN(C)Cc2ccc(C(F)(F)F)cc2)O3)cc1	5	0	/
COc1ccc(CN(C)C[C@H]2Oc3ccc(NC(=O)NC4CCCCC4)cc3CC(=O)N([C@H](C)CO)C[C@@H]2C)cc1	/	0	/
COc1ccc([Si](C)(C)[C@@H]2[C@@H](CC(=O)N3CCC[C@H]3CO)O[C@]3(C(=O)N(C)c4c(Br)cc(C)cc43)[C@H]2C)cc1	/	-1	/
C[C@@H]1CCCCO[C@@H](CN(C)Cc2ccc(C(=O)Nc3ccccc3N)cc2)[C@@H](C)CN([C@H](C)CO)C(=O)c2cc(NS(=O)(=O)c3cccs3)ccc2O1	62*	/	-9
Cc1ccc(S(=O)(=O)N(C)C[C@@H]2Oc3ncc(C#Cc4ccccc4)cc3C(=O)N([C@H](C)CO)C[C@@H]2C)cc1	57*	0	-15
CC(C)(C)OC(=O)N1CCC[C@H]1/C=N/NC(=O)CCCCCC(=O)O	-5	/	6
COc1ccc(S(=O)(=O)Nc2ccc3c(c2)CC(=O)N([C@@H](C)CO)C[C@@H](C)[C@@H](CN(C)S(=O)(=O)c2ccc(C)cc2)O3)cc1	63*	/	7
C[C@@H]1CN([C@H](C)CO)C(=O)c2cccc(NC(=O)c3ccc(-c4nccs4)cc3)c2O[C@H]1CN(C)C(=O)Nc1ccc(C(F)(F)F)cc1	77*	/	-4
C[C@@H]1CN([C@@H](C)CO)C(=O)c2cc(NC(=O)Cc3cn(C)c4ccccc34)ccc2O[C@@H]1CN(C)Cc1ccc(Cl)c(Cl)c1	11	-1	-33
NNC(=O)c1ccc(COc2cc(Cl)ccc2Cl)o1	9	/	/
SMILES	T cruzi HTS	A1 apoptosis 2	INS-1E rescue
CC(C)NC(=O)Nc1ccc2c(c1)C(=O)N([C@@H](C)CO)C[C@H](C)[C@H](CN(C)Cc1ccc(C(=O)Nc3ccccc3N)cc1)O2	?	/	-12
C[C@@H]1CN([C@@H](C)CO)C(=O)Cc2cc(NC(=O)NC3CCCCC3)ccc2O[C@H]1CN(C)Cc1ccc(C(=O)Nc2ccccc2N)cc1	/	0	/
C[C@H]1CN([C@@H](C)CO)C(=O)c2cc(NC(=O)Cc3cn(C)c4ccccc34)ccc2O[C@H]1CN(C)Cc1ccc(C(F)(F)F)cc1	43*	0	/
COc1ccc([Si](C)(C)[C@H]2[C@H](CCO)O[C@@]3(C(=O)N(Cc4cccc(N5CCC5=O)c4)c4ccccc43)[C@@H]2C)cc1	/	-2	/
O=C(NCCCn1cc(C(=O)NO)nn1)Nc1ccccc1	/	1	/
CN1C(=O)N[C@@H]2c3ccccc3O[C@@]1(CO)[C@@H]2COC(=O)c1ccccc1	/	1	/
COc1ccc([C@H]2C[C@H]3C(Br)=CC2C(=O)[C@]32CO2)cc1	/	0	/
C[C@H]1CN([C@@H](C)CO)C(=O)c2cc(NC(=O)CCCN(C)C)ccc2O[C@H]1CN(C)C(=O)Nc1ccccc1	/	1	/
C[C@H]1CN([C@@H](C)CO)C(=O)Cc2cc(NS(=O)(=O)c3ccccc3)ccc2O[C@@H]1CN(C)Cc1ccc(-c2ccccc2)cc1	75*	/	-14
C[C@H](CO)N1C[C@H](C)[C@H](CN(C)CC2CCCCC2)Oc2ccc(NC(=O)Nc3ccc(C(F)(F)F)cc3)cc2CC1=O	60*	0	-79
C[C@@H]1CCCCO[C@H](CN(C)C(=O)Nc2ccc(C(F)(F)F)cc2)[C@@H](C)CN([C@H](C)CO)C(=O)c2cc(NC(=O)Nc3ccc(C(F)(F)F)cc3)ccc2O1	65*	0	-23
CO[C@H]1O[C@H](CO)[C@@H](OC(=O)Nc2ccccc2)[C@H](OC(=O)Nc2ccccc2-c2ccccc2)[C@@H]1OC(=O)Nc1ccccc1-c1ccccc1	/	-1	/
Cc1ccc(O)c(/C=N/NC(=O)CCCCCCC(=O)Nc2ccccc2O)c1	/	-1	/
O=C(O)CCCCCCC(=O)N/N=C/c1ccc(Br)o1	-12	0	10
COCCCNC(=O)[C@@]1(C)c2ccccc2C(=O)N(Cc2cc(C(F)(F)F)cc(C(F)(F)F)c2)[C@H]1c1ccc(CO)cc1	/	0	/
C[C@@H]1CN([C@@H](C)CO)C(=O)c2cc(NS(=O)(=O)c3ccccc3)ccc2O[C@H]1CN(C)Cc1ccc(C(F)(F)F)cc1	44	/	-18
C[C@H]1CN([C@@H](C)CO)C(=O)c2cccc(NC(=O)Nc3cccc4ccccc34)c2O[C@H]1CN(C)Cc1ccc2c(c1)OCO2	65*	-1	-16
C[C@@H]1CCCCO[C@H](CN(C)S(=O)(=O)c2ccc(F)cc2)[C@@H](C)CN([C@H](C)CO)C(=O)c2cc(NC(=O)Nc3ccc(C(F)(F)F)cc3)ccc2O1	64*	0	-36
C[C@H](CO)N1C[C@H](C)[C@H](CN(C)CC2CCCCC2)Oc2ccc(NC(=O)Nc3ccc(F)cc3)cc2CC1=O	42	0	5
